Activity calls are given as the source filed them. No cut-off for these calls is given here.
Assays:
MDA-MB-231 = assay: Cell cycle arrest in human […] cells assessed as accumulation at G2 phase at 2.5 uM by propidium iodide staining by FACS analysis (reference value: 22.74%); assay type: functional
MCF7 [1] = assay: Inhibition of EGF expression in human MCF7 cells at 5 uM by ELISA; assay type: functional, cell-based
[2] = molecular target: RAC-alpha serine/threonine-protein kinase (Homo sapiens) (UniProt P31749); assay: Inhibition of basal level AKT phosphorylation in human MCF7 cells at 1 uM by ELISA; assay type: cell-based
MCF7 [3] = assay: Cytotoxicity against human […] cells assessed as cell viability at 5 uM by MTT assay in presence of z-LEHD-FMK caspase-9 inhibitor; assay type: functional, cell-based
Procedure, shortened: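 Cells seeded 1×10^4/well in DMEM with 10% FBS, adhered overnight, serum-starved 4 h; pre-incubated 2 h with Z-IETD-FMK or Z-LEHD-FMK (10µM each), then 5μM compound for a further 24 h; viability by MTT.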

RAC-alpha serine/threonine-protein kinase (Homo sapiens), sequence (P31749 whole entry): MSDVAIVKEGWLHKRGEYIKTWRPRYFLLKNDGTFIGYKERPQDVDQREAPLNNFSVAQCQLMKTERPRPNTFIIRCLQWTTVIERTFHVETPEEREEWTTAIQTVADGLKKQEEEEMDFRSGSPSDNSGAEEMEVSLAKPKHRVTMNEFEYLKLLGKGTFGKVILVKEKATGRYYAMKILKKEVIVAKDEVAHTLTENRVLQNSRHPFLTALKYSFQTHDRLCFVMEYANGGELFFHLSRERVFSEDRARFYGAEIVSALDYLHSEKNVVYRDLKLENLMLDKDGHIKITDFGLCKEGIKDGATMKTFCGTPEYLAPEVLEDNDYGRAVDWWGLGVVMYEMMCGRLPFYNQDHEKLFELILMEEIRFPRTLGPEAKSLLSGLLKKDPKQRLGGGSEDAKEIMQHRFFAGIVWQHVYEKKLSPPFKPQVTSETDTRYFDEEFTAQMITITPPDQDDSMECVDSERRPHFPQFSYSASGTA

Row | SMILES | Activity (MDA-MB-231) | inhibition (MCF7 [1]) | inhibition [2] | Activity (MCF7 [3])
1 | CCN(CC)CCO/N=C(\c1ccc(SC)cc1)c1cccc2ccccc12.O=C(O)C(=O)O | 6.22% | – | – | –
2 | CCN(CC)CCO/N=C(\c1ccc(SC)cc1)c1cccc2ccccc12 | – | Active | inactive | inactive

— ChEMBL document CHEMBL3352791, “Thioaryl naphthylmethanone oxime ether analogs as novel anticancer agents” (J Med Chem, 2014)
